In ChEMBL document CHEMBL1122173, “Effects of conformationally restricted 4-piperazinyl-10H-thienobenzodiazepine neuroleptics on central dopaminergic and cholinergic systems” (J Med Chem, 1982):

Columns and labels:
[1] = test system: Mus musculus; assay: Tested for physostigmine lethality at a dose of 50 mg/kg after oral administration in mice; type: functional
In short: (§1)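 Groups of 10 CFW mice (19-26 g) given test compound in distilled water or 0.5% carboxymethylcellulose 1 h (0.5 h for hyoscine) before physostigmine 1 mg/kg ip. Tremor or death scored at 10, 20 and 60 min after physostigmine (dead at 10 min = 4, dead later = 3, marked tremor = 2, slight tremor = 1, no effect = 0). Value is percent reduction in group score versus control group.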

[2] = molecular target: Muscarinic acetylcholine receptor; assay: Displacement of [3H]QNB from Muscarinic acetylcholine receptor of rat brain membrane
[3] = test system: Mus musculus; assay: Tested for physostigmine lethality at a dose of 10 mg/kg after oral administration in mice; type: functional; in short: as §1
[4] = test system: Mus musculus; assay: Tested for physostigmine lethality at a dose of 2.5 mg/kg after oral administration in mice; type: functional; in short: as §1
[5] = test system: Mus musculus; assay: Tested for physostigmine lethality at a dose of 5 mg/kg after oral administration in mice; type: functional; in short: as §1
[6] = test system: Mus musculus; assay: Tested for physostigmine lethality at a dose of 12 mg/kg after oral administration in mice; type: functional; in short: as §1
[7] = test system: Mus musculus; assay: Tested for physostigmine lethality at a dose of 8 mg/kg after oral administration in mice; type: functional; in short: as §1
[8] = test system: Mus musculus; assay: Tested for physostigmine lethality at a dose of 25 mg/kg after oral administration in mice; type: functional; in short: as §1
[9] = test system: Mus musculus; assay: Tested for physostigmine lethality at a dose of 20 mg/kg after oral administration in mice; type: functional; in short: as §1
[10] = test system: Mus musculus; assay: Tested for physostigmine lethality at a dose of 15 mg/kg after oral administration in mice; type: functional; in short: as §1

Row | Compound | IC50 [2] | Protection [3] | Protection [5] | also measured
1 | Cc1sc2c(c1C(C)C)C(N1CCN(C)CC1)=Nc1cc(F)ccc1N2 | 64 nM |  |  | Protection [1]: 35%
2 | Cc1csc2c1C(N1CCN(C)CC1)=Nc1cc(F)ccc1N2 | 101 nM | 67% | 65% | Protection [4]: 5%
3 | CCc1cc2c(s1)Nc1ccc(F)cc1N=C2N1CCN(C)CC1 | 116 nM | 33% |  | Protection [6]: 75%; Protection [7]: 18%
4 | CN1CCN(C2=Nc3cc(F)ccc3Nc3sc4c(c32)CCCC4)CC1 | 34 nM | 46% | 46% | Protection [8]: 71%
5 | CCc1c(C)sc2c1C(N1CCN(C)CC1)=Nc1cc(F)ccc1N2 | 26 nM | 75% | 60% | Protection [9]: 53%
6 | Cc1sc2c(c1C)C(N1CCN(C)CC1)=Nc1cc(F)ccc1N2 | 9 nM | 74% | 33% | Protection [4]: 5%
7 | CCc1cc2c(s1)Nc1ccc(F)cc1N=C2N1CC(C)N(C)C(C)C1 (configuration not stated) | 258 nM |  |  | Protection [1]: 24%
8 | CCc1cc2c(s1)Nc1ccc(F)cc1N=C2N1CCN(C)C(C)C1 (configuration not stated) | 97 nM | 17% |  | Protection [9]: 42%
9 | CC(C)c1csc2c1C(N1CCN(C)CC1)=Nc1cc(F)ccc1N2 | 26 nM |  |  | Protection [1]: 35%
10 | CN1CCN(C2=Nc3cc(F)ccc3Nc3sccc32)CC1 | 574 nM |  |  | 
11 | CCc1cc2c(s1)Nc1ccc(F)cc1N=C2N1CC(C)N(C)CC1C (configuration not stated) | 247 nM |  |  | 
12 | CN1CCN(C2=Nc3cc(Cl)ccc3Nc3ccccc32)CC1 [CLOZAPINE] |  |  |  | Protection [10]: 53%
13 | Cc1cc2c(s1)Nc1ccc(F)cc1N=C2N1CCN(C)CC1 [FLUMEZAPINE] | 74 nM | 75% | 64% | Protection [4]: 50%
14 | O=C(CCCN1CCC(O)(c2ccc(Cl)cc2)CC1)c1ccc(F)cc1 [HALOPERIDOL] |  |  | 0% | 
